{"source": "ChEMBL document CHEMBL3784997", "about": "(J Med Chem, 2016)", "key": {"[1]": {"target": "Adenosine receptor A2a (Homo sapiens) (UniProt P29274)", "sequence (P29274 whole entry)": "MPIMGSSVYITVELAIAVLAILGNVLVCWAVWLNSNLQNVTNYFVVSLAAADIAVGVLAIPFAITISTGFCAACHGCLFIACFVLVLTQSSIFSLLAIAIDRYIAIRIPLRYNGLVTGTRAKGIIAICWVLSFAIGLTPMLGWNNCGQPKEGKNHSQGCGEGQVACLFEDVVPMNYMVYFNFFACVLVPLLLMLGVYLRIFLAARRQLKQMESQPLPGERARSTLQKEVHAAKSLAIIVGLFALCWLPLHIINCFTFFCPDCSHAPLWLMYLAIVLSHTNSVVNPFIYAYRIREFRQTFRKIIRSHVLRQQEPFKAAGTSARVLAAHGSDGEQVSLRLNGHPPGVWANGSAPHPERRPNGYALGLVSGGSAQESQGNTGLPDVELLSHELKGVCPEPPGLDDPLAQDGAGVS", "assay": "Displacement of [3H]ZM241385 from human Adenosine A2A receptor expressed in HeLa cells at 1 uM after 30 mins", "format": "cell-based", "method_in_brief": "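Membranes from HeLa cells expressing human A2A were labelled with 3 nM [3H]ZM241385, with non-specific binding defined by 50 µM NECA, and incubated at 25 °C for 30 min. The value is percent displacement of specific binding at 1 µM test compound (n = 2).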"}, "[2]": {"target": "T1, Adenosine receptor A2b (Homo sapiens) (UniProt P29275)", "T1 sequence (whole entry)": "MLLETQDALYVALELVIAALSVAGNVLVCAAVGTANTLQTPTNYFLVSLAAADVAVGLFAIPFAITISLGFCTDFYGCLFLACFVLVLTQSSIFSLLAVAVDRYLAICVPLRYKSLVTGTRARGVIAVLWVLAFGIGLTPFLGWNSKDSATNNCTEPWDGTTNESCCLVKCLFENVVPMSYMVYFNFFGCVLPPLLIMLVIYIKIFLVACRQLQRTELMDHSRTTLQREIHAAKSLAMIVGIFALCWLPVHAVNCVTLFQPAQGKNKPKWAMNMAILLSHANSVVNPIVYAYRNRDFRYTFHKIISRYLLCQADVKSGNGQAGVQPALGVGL", "assay": "Antagonist activity at human Adenosine A2B receptor expressed in HEK293 cells assessed as inhibition of NECA-induced cAMP production preincubated for 15 mins followed by NECA addition measured after 15 mins by enzyme immunoassay", "format": "functional, cell-based", "method_in_brief": "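HEK293 cells seeded at 10000 cells/well and grown at 37 °C, 5% CO2 in EMEM F-12 with 10% FCS and 1% L-glutamine. After washing, cells were preincubated 15 min at 37 °C with compound and 30 µM rolipram in EMEM-F12/25 mM HEPES pH 7.4. NECA was then added for 15 min at 37 °C. cAMP was read by enzyme immunoassay after kit lysis; n = 3, each in duplicate.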"}, "[3]": {"target": "T2, Adenosine receptor A1 (Homo sapiens) (UniProt P30542)", "T2 sequence (whole entry)": "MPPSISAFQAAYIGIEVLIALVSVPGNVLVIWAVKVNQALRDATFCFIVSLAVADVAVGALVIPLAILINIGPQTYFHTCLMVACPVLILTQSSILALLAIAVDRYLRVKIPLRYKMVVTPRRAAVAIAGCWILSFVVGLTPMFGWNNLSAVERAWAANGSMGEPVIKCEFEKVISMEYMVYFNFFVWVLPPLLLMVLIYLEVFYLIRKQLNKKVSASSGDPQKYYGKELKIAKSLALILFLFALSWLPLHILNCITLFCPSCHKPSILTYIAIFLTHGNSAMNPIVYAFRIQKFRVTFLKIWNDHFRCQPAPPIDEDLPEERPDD", "assay": "Displacement of [3H]DPCPX from human Adenosine A1 receptor expressed in CHO cells at 1 uM after 60 mins", "format": "cell-based", "method_in_brief": "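Competition binding on membranes from CHO cells expressing human A1, labelled with 2 nM [3H]DPCPX. Non-specific binding was defined with 10 µM R-PIA, and incubation was at 25 °C for 60 min. The value is percent inhibition of specific binding at 1 µM test compound (n = 2, average).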"}, "[4]": {"target": "T3, Adenosine receptor A3 (Homo sapiens) (UniProt P0DMS8)", "T3 sequence (whole entry)": "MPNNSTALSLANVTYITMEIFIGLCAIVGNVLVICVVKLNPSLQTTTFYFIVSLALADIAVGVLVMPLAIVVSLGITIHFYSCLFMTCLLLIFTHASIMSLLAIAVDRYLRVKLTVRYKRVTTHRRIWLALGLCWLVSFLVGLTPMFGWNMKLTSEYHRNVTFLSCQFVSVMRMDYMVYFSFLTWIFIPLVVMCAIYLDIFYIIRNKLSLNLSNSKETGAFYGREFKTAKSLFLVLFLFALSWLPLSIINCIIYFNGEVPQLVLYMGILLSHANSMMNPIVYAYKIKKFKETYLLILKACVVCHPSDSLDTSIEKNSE", "assay": "Displacement of [3H]NECA from human Adenosine A3 receptor expressed in HeLa cells at 1 uM after 180 mins"}, "Adenosine receptor A2b [5]": {"target": "T4, Adenosine receptor A2b (Homo sapiens, UniProt P29275)", "T4 sequence (P29275 whole entry)": "T1 sequence (whole entry)", "assay": "Displacement of [3H]DPCPX from human Adenosine A2B receptor expressed in HEK293 cells after 30 mins", "format": "cell-based"}, "Adenosine receptor A2b [6]": {"target": "T4, Adenosine receptor A2b", "assay": "Displacement of [3H]OSIP339391 from human recombinant Adenosine A2B receptor expressed in HEK293 cells after 60 mins", "format": "cell-based"}, "Adenosine receptor A3": {"target": "T5, Adenosine receptor A3 (Homo sapiens, UniProt P0DMS8)", "T5 sequence (P0DMS8 whole entry)": "T3 sequence (whole entry)", "assay": "Displacement of [3H]NECA from human Adenosine A3 receptor expressed in HeLa cells after 180 mins"}, "[7]": {"target": "T1, Adenosine receptor A2b (Homo sapiens)", "assay": "Displacement of [3H]DPCPX from human Adenosine A2B receptor expressed in HEK293 cells at 1 uM after 30 mins", "format": "cell-based", "method_in_brief": "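Membranes from HEK-293 cells expressing human A2B were labelled with 35 nM [3H]DPCPX, with non-specific binding defined by 400 µM NECA, and incubated at 25 °C for 30 min.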"}}, "data": [{"smiles": "CC1=C(C(=O)OC(C)C)C(c2ccco2)n2c(nc3ccccc32)N1", "note": "(racemic)", "values": [{"measurement": "Activity", "setting": "[1]", "value": 25, "unit": "%"}, {"measurement": "Kb", "setting": "[2]", "value": 0.027, "unit": "µM"}, {"measurement": "Activity", "setting": "[3]", "value": 20, "unit": "%"}, {"measurement": "Activity", "setting": "[4]", "value": 2, "unit": "%"}]}, {"smiles": "CC1=C(C(=O)OC(C)C)C(c2ccco2)n2ncnc2N1", "note": "(racemic)", "values": [{"measurement": "Ki", "setting": "Adenosine receptor A2b [5]", "value": 0.0556, "unit": "µM"}, {"measurement": "Activity", "setting": "[1]", "value": 5, "unit": "%"}, {"measurement": "Kb", "setting": "[2]", "value": 0.266, "unit": "µM"}, {"measurement": "Activity", "setting": "[3]", "value": 2, "unit": "%"}, {"measurement": "Activity", "setting": "[4]", "value": 2, "unit": "%"}]}, {"smiles": "CC(=O)NCCNc1nc(-c2ccccc2)nc2nc(C(=O)N3CCN(CCCc4ccccc4)CC3)[nH]c12", "values": [{"measurement": "Ki", "setting": "Adenosine receptor A2b [6]", "value": 0.0005, "unit": "µM"}]}, {"smiles": "CCOC(=O)C1=C(C)Nc2nccn2C1c1cccs1", "note": "(racemic)", "values": [{"measurement": "Ki", "setting": "Adenosine receptor A3", "value": 4.61, "unit": "µM"}, {"measurement": "Activity", "setting": "[1]", "value": 2, "unit": "%"}, {"measurement": "Activity", "setting": "[7]", "value": 8, "unit": "%"}, {"measurement": "Activity", "setting": "[3]", "value": 2, "unit": "%"}]}]}
